In data set [1] the test system is Trypanosoma brucei brucei. In words: Antitrypanosomal activity against digitonin permeabilized bloodstream form of Trypanosoma brucei brucei s427 assessed as increase in propidium iodide uptake at 0.3 to 1 uM up to 48 hrs by flow cytometry. It counts as functional, organism-based. Put shortly: (§1)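 Bloodstream-form T. brucei cultures were exposed to compound for up to 48 h, with duplicate samples taken at 24 and 48 h. Lysis sample: PI added directly for 10 min. DNA-content sample: fixed in 70% methanol or permeabilized with digitonin, RNase-treated, then PI-stained. 10000 cells were counted per panel by flow cytometry, and the experiment was run three times.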
In general terms: In flow cytometry, cells or beads pass a laser one at a time.

Data set [2] has as its system Trypanosoma brucei brucei. In words: Antitrypanosomal activity against bloodstream form of Trypanosoma brucei brucei 427 (BS221) after 72 hrs by alamar blue assay. In kind it is functional, organism-based.
Data set [3] concerns Trypanosoma brucei brucei. Description: Antitrypanosomal activity against Trypanosoma brucei brucei 427 at 10 uM after 24 hrs by hemocytometry. In kind it is functional, organism-based. A digest of the protocol: (§2)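 Reversibility test: bloodstream-form T. brucei cultures seeded at 2 × 10⁴ cells, compound added at t = 0 h. Compound was washed out after 24 h or 48 h, or left in. Growth was monitored over 72 h against drug-free controls.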

Data set [4] deals with Trypanosoma brucei brucei. In words: Antitrypanosomal activity against TbAt1-deficient bloodstraem form of Trypanosoma brucei brucei 427 (BS221) after 72 hrs by alamar blue assay. It counts as functional, organism-based. (In general: The colour change of resazurin is a common sign of viable cells or microbes.)
In data set [5] the test system is Trypanosoma brucei brucei. Description: Antitrypanosomal activity against bloodstream form of Trypanosoma brucei brucei 427 (BS221) assessed as increased propidium iodide uptake at 50 to 100 uM after 30 mins by real-time cell lysis assay. It counts as functional, organism-based. Put shortly:
(§3)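 Real-time lysis assay with bloodstream-form T. brucei: propidium iodide in the medium fluoresces only on binding DNA/RNA in membrane-compromised cells. Fluorescence was followed for up to 8 h across a range of concentrations. The read-out was the time to reach 80% lysis versus concentration.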

In data set [6] the test system is Trypanosoma brucei brucei. Description: Antitrypanosomal activity against Trypanosoma brucei brucei 427 at 1 uM after 48 hrs by hemocytometry. In kind it is functional, organism-based. A digest of the protocol: as §2
Data set [7] can be described thus: Selectivity ratio of EC50 for human HEK293 cells to EC50 for TbAt1-deficient bloodstraem form of Trypanosoma brucei brucei 427 (BS221). In kind it is ADME, cell-based. The note with it: read-out: Ratio EC50.
The nature of data set [8]: Selectivity ratio of EC50 for human HEK293 cells to EC50 for bloodstream form of Trypanosoma brucei brucei 427 (BS221). The note with it: read-out: Ratio EC50. In kind it is ADME, cell-based.
Data set [9] relates to Trypanosoma brucei brucei. Description: Antitrypanosomal activity against bloodstream form of Trypanosoma brucei brucei s427 assessed as increase in propidium iodide uptake at 0.3 to 1 uM up to 48 hrs by flow cytometry. In kind it is functional, organism-based. A digest of the protocol:
as §1

Data set [10] has as its system Trypanosoma brucei brucei. In words: Antitrypanosomal activity against Trypanosoma brucei brucei 427 at 0.1 uM after 72 hrs by hemocytometry. In kind it is functional, organism-based. Put shortly:
as §2

Data set [11] relates to Trypanosoma brucei brucei. Description: Antitrypanosomal activity against digitonin permeabilized bloodstream form of Trypanosoma brucei brucei s427 assessed as decrease in 2C/4C DNA content by DAPI staining-based fluorescent microscopy. In kind it is functional, organism-based.
In data set [12] the test system is Trypanosoma brucei brucei. Description: Antitrypanosomal activity against TbAt1-deficient bloodstraem form Trypanosoma brucei brucei B48 after 72 hrs by alamar blue assay. In kind it is functional, organism-based. The note with it: B48, 72 h.
Data set [13] deals with Trypanosoma brucei brucei. Description: Antitrypanosomal activity against bloodstream form of Trypanosoma brucei brucei 427 (BS221) assessed as increased propidium iodide uptake at >/=100 times EC50 after 8 hrs by real-time cell lysis assay. It counts as functional, organism-based. A digest of the protocol:
as §3

Another data set concerns HEK-293T. In words: Cytotoxicity against human HEK293T cells after 72 hrs by alamar blue assay. It counts as cell-based.
In the next data set the test system is Leishmania mexicana. Description: Antileishmanial activity against amastigotes of Leishmania mexicana MNYC/BZ/62/M379 after 72 hrs by alamar blue assay. It counts as functional, organism-based. The note with it: MNYC/BZ/62/M379, 72 h.
The test system of data set [14] is Trypanosoma brucei brucei. Description: Antitrypanosomal activity against digitonin permeabilized bloodstream form of Trypanosoma brucei brucei s427 assessed as DNA fragmentation at 0.3 to 1 uM up to 48 hrs by flow cytometry. It counts as functional, organism-based. A digest of the protocol:
as §1

The subject of a further data set is Plasmodium falciparum. Description: Antiplasmodial activity against Plasmodium falciparum 3D7 assessed as inhibition of [3H]hypoxanthine incorporation after 18 hrs by liquid scintillation counting. In kind it is functional, organism-based.
Data set [15] concerns Trypanosoma brucei brucei. In words: Antitrypanosomal activity against bloodstream form of Trypanosoma brucei brucei s427 assessed as DNA fragmentation at 0.3 to 1 uM up to 48 hrs by flow cytometry. In kind it is functional, organism-based. Put shortly: as §1
The test system of a further data set is Leishmania major. In words: Antileishmanial activity against promastigotes of Leishmania major Friedlin after 72 hrs by alamar blue assay. In kind it is functional, organism-based.

Active and inactive are the calls of the source. No cut-off for these calls is given here.

For the molecule `COc1ccc(C[n+]2cccc(CCCCCCCCCCCCCO)c2)cc1`, the outcome in data set [1], in data set [9], in data set [10], in data set [11], in data set [14] and in data set [15] was inactive. Further, the EC50 was 49 nM in data set [2]; 84 nM in [4]; 62 nM in data set [12]; 21000 nM in the data set with HEK-293T; 650 nM in the data set with Leishmania mexicana; 240 nM in the data set with Plasmodium falciparum. In addition, the EC50 in the data set on Leishmania major came to 320 nM. The outcome in data set [3], in [5], in [6] and in data set [13] was Active. Besides, the selectivity ratio in data set [7] and in data set [8] was 437 throughout.

For orientation: EC50 means the midpoint of the concentration-response curve.
